Data taken from article PMC4834983 (Journal of medicinal chemistry, 2015).

Legend:
[1] = tested on: protein tyrosine phosphatase (PTP)1B; test: Immunoblotting, U251MG glioma cells; type: cell-based, human; conditions: 5 μM
Procedure, shortened: (§1)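 U251MG cells given 5 μM test compound for 0–24 h. Whole-cell lysates of equal total protein immunoblotted for pErk1/2, Erk1/2, pS-Akt, Akt, pJAK2, JAK2, SOCS3 and PTP1B, with β-actin or GAPDH as loading reference.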

U251MG cells [2] = test: BrdU incorporation assay; type: cell-based, human; conditions: 5 μM, at 24 h
Procedure, shortened: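 U251MG cells on glass coverslips exposed to DMSO or 5 μM test compound for 3–24 h. BrdU (10 micromolar) added for the final 2 h. Fixed in 4% paraformaldehyde for 10 min, stained with anti-BrdU antibody and counterstained with DAPI. Imaged by fluorescence microscopy, and cells counted.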

G22 cells [3] = test: Growth of glioma patient-derived xenograft cells in vitro; type: cell-based; conditions: Homo sapiens, read-out: inhibitory activity against growth of G22 cells
G12 cells = test: as above; type: cell-based; conditions: Homo sapiens, read-out: inhibitory activity against G12 cell growth
G22 cells [4] = test: 3D spheroid assay; type: cell-based, human; conditions: 5 μM, treated once
[5] = Body weights and signs of toxicity in tumor-bearing mice; type: in vivo; conditions: 2 mg/kg, oral gavage, 33 days
Stat3:Stat3 = Stat3:Stat3 (Mus musculus, UniProt P42227); test: Cell-free EMSA, nuclear extracts pre-incubated with compound, hSIE probe; type: biochemical; conditions: 5 μM, 30 min pre-incubation, NIH3T3/v-Src nuclear extracts
Stat3:Stat3, sequence (P42227 2-770 limits assumed): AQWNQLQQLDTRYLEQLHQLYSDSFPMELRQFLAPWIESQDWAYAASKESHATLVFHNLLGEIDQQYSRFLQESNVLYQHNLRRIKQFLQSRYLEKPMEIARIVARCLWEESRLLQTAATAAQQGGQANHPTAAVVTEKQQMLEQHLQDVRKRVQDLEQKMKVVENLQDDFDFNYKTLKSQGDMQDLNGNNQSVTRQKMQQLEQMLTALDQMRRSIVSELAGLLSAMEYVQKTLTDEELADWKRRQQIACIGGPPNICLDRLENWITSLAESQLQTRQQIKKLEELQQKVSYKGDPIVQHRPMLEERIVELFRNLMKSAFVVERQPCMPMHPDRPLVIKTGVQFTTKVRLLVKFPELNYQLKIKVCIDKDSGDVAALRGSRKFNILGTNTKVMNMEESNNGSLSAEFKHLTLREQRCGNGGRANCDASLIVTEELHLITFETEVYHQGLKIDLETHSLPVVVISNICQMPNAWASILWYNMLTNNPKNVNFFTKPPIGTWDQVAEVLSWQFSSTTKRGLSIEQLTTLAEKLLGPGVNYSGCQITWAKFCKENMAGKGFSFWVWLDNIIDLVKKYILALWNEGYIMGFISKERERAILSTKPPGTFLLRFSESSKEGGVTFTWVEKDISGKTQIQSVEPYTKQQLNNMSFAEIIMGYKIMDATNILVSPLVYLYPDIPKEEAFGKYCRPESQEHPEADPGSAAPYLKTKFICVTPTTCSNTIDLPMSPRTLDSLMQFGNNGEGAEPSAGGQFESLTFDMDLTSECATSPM

pStat3 [6] = test: Immunoblots of tumor tissue lysates from treated mice; type: in vivo, mouse; conditions: four-to-five cases out of six
Procedure, shortened: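 After oral dosing, lysates of residual subcutaneous U251MG tumour tissue from treated and 1% DMSO vehicle mice. Immunoblotted for pStat3 and Stat3, with GAPDH as loading reference.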

G10 cells = test: Growth of glioma patient-derived xenograft cells in vitro; type: cell-based; conditions: Homo sapiens, read-out: inhibitory activity against growth of G10 cells
U251MG cells [7] = test: Colony survival assay; type: cell-based, human; conditions: 1 μM, treated once
Procedure, shortened: (§2)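 Cells seeded as single cells at 250 per well and treated once the next day with test compound (0–5 μM) for 72 h. Grown until large colonies were visible: 1 week for NIH3T3, 2 weeks for U251MG. Colonies stained with crystal violet for 4 h and counted.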

pStat3 [8] = test: Immunoblotting of pStat3 in patient-derived xenograft cells; type: cell-based, human; conditions: 5 μM, 3 h
Procedure, shortened: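 Glioma patient-derived xenograft G22 cells (DMEM, 5–10% heat-inactivated FBS) given 5 μM test compound for 0–24 h. Whole-cell lysates immunoblotted for pStat3 and Stat3, with GAPDH as loading reference.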

NIH3T3 cells = test: Colony survival assay; type: cell-based, mouse; conditions: 2.5 μM or less
Procedure, shortened: as §2

pYStat3 = test: Immunoblotting of pStat3 in treated U251MG cells; type: cell-based, human; conditions: 5 μM, glioma cells, immunoblotting
Procedure, shortened: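 Whole-cell lysates from U251MG cells given test compound at 5 μM for 0–24 h, or at 0–5 μM for 2 h. Immunoblotted for pY705Stat3 and total Stat3, with GAPDH as loading reference.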

[9] = tested on: suppressors of cytokine signaling (SOCS)3; test: Immunoblotting, U251MG glioma cells; type: cell-based, human; conditions: 5 μM
Procedure, shortened: as §1

[10] = tested on: c-Myc, Bcl-2, Mcl-1 and Bcl-xL expression; test: Immunoblots of Stat3-regulated gene products in U251MG cells; type: cell-based, human; conditions: 5 μM
Procedure, shortened: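 Whole-cell lysates prepared from U251MG cells given 5 μM test compound for 0–24 h, with 0.025% DMSO as control. Immunoblotted for c-Myc, Bcl-2, Bcl-xL, Mcl-1, pStat3 and Stat3, with GAPDH as loading reference.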

Stat5:Stat5 = test: Cell-free EMSA, EGF-stimulated NIH3T3/hEGFR nuclear extracts, MGFe probe; type: biochemical, mouse; conditions: 5 μM, 30 min pre-incubation
Procedure, shortened: (§3)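 Nuclear extracts from EGF-stimulated NIH3T3/hEGFR fibroblasts, containing active Stat1, Stat3 and Stat5, preincubated with 5 μM test compound for 30 min at room temperature. Then incubated 30 min with 32P-labelled probe before EMSA: hSIE (Stat1/Stat3 binding) or MGFe (bovine β-casein element; Stat1/Stat5 binding). STAT:DNA bands quantified as percent of control.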

pJAK2 = test: Immunoblotting, U251MG glioma cells; type: cell-based, human; conditions: 5 μM
Procedure, shortened: as §1

pErk1/2MAPK [11] = test: Immunoblotting, U251MG glioma cells; type: cell-based, human; conditions: 5 μM
Procedure, shortened: as §1

pStat1 = test: Immunoblotting, EGF-stimulated NIH3T3/hEGFR fibroblasts; type: cell-based, mouse; conditions: 5 μM pre-treatment
Procedure, shortened: (§4)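 NIH3T3/hEGFR fibroblasts pretreated with or without 5 μM test compound for 3 h, then stimulated with 1 μg/ml EGF for 12 min. Whole-cell lysates, equal total protein, immunoblotted for pStat1/Stat1, pStat5/Stat5 and pErk1/2/Erk1/2.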

U251MG cells [12] = test: Immunofluorescence staining/confocal microscopy of mitosis; type: cell-based, human; conditions: 15 h treatment
Procedure, shortened: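 U251MG cells on coverslips synchronised by double thymidine block (2 mM) and released for 9 h. Then given DMSO, 100 nM paclitaxel or 8 μM test compound for 15 h. Fixed in 4% paraformaldehyde, permeabilised with 0.1% digitonin and blocked in 0.2% BSA. Stained with anti-β-tubulin (1:350) and anti-MAP1B (1:300) for 1 h at room temperature, then fluorescent secondaries and DAPI; confocal imaging.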

pStat5 = test: Immunoblotting, EGF-stimulated NIH3T3/hEGFR fibroblasts; type: cell-based, mouse; conditions: 5 μM pre-treatment
Procedure, shortened: as §4

pS-Akt = test: Immunoblotting, U251MG glioma cells; type: cell-based, human; conditions: 5 μM
Procedure, shortened: as §1

U251MG cells [13] = test: Scratch assay for migration; type: cell-based, human; conditions: 5 μM, 19-h treatment
Procedure, shortened: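 Sub-confluent U251MG monolayers wounded with pipette tips and treated once with test compound (0–5 μM) or DMSO vehicle. Cells allowed to migrate into the denuded area over 19 h, then imaged by microscopy at 10×.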

Stat3 = Stat3 DNA-binding activity/EMSA of nuclear extracts from treated glioma cells; type: cell-based, human; conditions: 5 μM, glioma cells, EMSA
Stat1:Stat1 = target: T1, Stat1:Stat1 (Mus musculus, UniProt P42225); test: Cell-free EMSA, EGF-stimulated NIH3T3/hEGFR nuclear extracts; type: biochemical; conditions: 5 μM, 30 min pre-incubation
T1 sequence (P42225 2-749 limits assumed): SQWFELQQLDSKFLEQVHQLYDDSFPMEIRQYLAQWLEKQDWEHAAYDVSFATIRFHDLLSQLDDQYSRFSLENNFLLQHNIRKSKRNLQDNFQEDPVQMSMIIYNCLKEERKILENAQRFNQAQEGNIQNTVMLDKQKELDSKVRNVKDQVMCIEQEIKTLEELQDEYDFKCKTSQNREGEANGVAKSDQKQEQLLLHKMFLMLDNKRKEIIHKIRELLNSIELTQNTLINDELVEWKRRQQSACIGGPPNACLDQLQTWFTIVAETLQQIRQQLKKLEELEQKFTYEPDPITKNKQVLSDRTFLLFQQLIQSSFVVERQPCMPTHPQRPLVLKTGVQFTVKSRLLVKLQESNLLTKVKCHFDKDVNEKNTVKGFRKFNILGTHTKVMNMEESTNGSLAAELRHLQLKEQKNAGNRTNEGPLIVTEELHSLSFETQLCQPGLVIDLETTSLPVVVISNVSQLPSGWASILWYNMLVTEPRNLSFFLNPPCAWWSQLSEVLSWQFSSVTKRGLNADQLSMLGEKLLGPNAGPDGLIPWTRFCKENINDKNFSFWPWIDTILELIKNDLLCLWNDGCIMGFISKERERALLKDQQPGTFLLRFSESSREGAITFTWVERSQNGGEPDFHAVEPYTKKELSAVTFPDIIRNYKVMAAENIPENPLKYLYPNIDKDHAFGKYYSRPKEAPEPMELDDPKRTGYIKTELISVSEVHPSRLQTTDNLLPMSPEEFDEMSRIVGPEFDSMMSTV
Procedure, shortened: as §3

[14] = tested on: U251MG subcutaneous tumor xenografts; test: Subcutaneous glioma xenograft tumor growth; type: in vivo, mouse; conditions: 2 mg/kg, oral gavage, 33 days
Procedure, shortened: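 Female athymic nude mice, 4 weeks old, injected subcutaneously in the left flank with 7.3 ×10^6 U251MG cells in PBS/matrigel. At 20 days (tumours 170–250 mm3), mice grouped by matched mean tumour size. Dosed 2 mg/kg by oral gavage in 1% DMSO vehicle, three times weekly, for 33 days. Caliper volumes (V = 0.52 × a2 × b) and body weights recorded; paired t test against vehicle.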

pErk1/2MAPK [15] = test: Immunoblotting, EGF-stimulated NIH3T3/hEGFR fibroblasts; type: cell-based, mouse; conditions: 5 μM pre-treatment
Procedure, shortened: as §4

C/C=C(\C)C(=O)O[C@H]1C[C@@H](C)[C@]2(O)CC[C@](C)(/C=C3/OC(=O)C(COC(C)=O)=C31)O2 [Compound 6]
effect on PTP1B levels [1]: no effects | cell proliferation measured by BrdU incorporation (U251MG cells [2]): significantly impaired | inhibition at 5 µM (G22 cells [3]): 45 to 60% | inhibition at 5 µM (G12 cells): 25 to 35% | 3D spheroid growth (G22 cells [4]): decreased 3D spheroid growth | body weights or obvious signs of toxicity [5]: No significant changes | Stat3:Stat3/DNA-binding activity (complexation), cell-free EMSA (Stat3:Stat3): diminished | pStat3 and Stat3 levels in residual tumor tissues (pStat3 [6]): lower | inhibition at 5 µM (G10 cells): 45 to 60% | U251MG colony formation (U251MG cells [7]): completely inhibited | effect on Phospho-Stat3 in G22 cells (pStat3 [8]): strongly inhibited | effects on NIH3T3 colony numbers (NIH3T3 cells): moderate or none | effect on pStat3 in treated tumor cells (pYStat3): strongly inhibited | effect on SOCS3 levels [9]: no effects | c-Myc, Bcl-2, Mcl-1 and Bcl-xL expression [10]: down regulated | effect on Stat5:Stat5 activity, cell-free EMSA (Stat5:Stat5): weak effects | effect on pJAK2 (pJAK2): apparent moderate increase | effect on pErk1/2MAPK levels (pErk1/2MAPK [11]): no effects | effect on EGF-stimulated pStat1 levels (pStat1): no effect | chromatid structures and sister-chromatids segregation (mitosis) (U251MG cells [12]): caused defects | effect on EGF-stimulated pStat5 levels (pStat5): no effect | effect on pS-Akt levels (pS-Akt): no effects | migration into the denuded area (U251MG cells [13]): slowed migration | effect on Stat3 DNA-binding activity in treated tumor cells (Stat3): strongly inhibited | effect on Stat1:Stat1 activity, cell-free EMSA (Stat1:Stat1): weak effects | growth of subcutaneous U251MG xenografts [14]: inhibited growth | effect on EGF-stimulated pErk1/2MAPK levels (pErk1/2MAPK [15]): no effect
